System: Japanese patients with solid tumors
Test: Phase I dose-escalation study: safety, tolerability, DLT and MTD
Type: in vivo, human
Details: for Tolerability: dose level of up to 90 mg
How it was run: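 Oral test compound (tosylate salt) was given QD on days 1–21 of 28-day cycles in cohorts of 3–6 patients at 60, 90 or 120 mg. Escalation used a modified continual reassessment method (Bayesian logistic regression, escalation with overdose control). DLT window was cycle 1 (28 days). AEs were coded with MedDRA 18.0 and graded by CTCAE v4.0 (Japanese). Analysis covered patients receiving ≥1 dose.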

[1] = Cohort 3 120 mg/d (n = 4), All grades
[2] = Cohort 3 120 mg/d (n = 4), Grade ≥ 3

CC1(C)CCC2(CC1)N[C@@H](C(=O)N[C@@H]1CC[C@@H](C(N)=O)OC1)[C@H](c1ccnc(Cl)c1F)[C@]21C(=O)Nc2cc(Cl)ccc21 [milademetan, Milademetan]
4 n: Grade ≥ 3 TEAE: platelet count decreased (all 18 patients) | Dose interruption because of platelet count decreased (all cohorts)
No patients required a dose reduction: Dose reduction due to TEAEs (all cohorts)
13 (72.2) n (%): TEAE: Nausea (Total (n = 18), All grades)
2 (50.0) n (%): TEAE: Lymphocyte count decreased [1] | TEAE: Neutrophil count decreased [1] | TEAE: Vomiting [1] | TEAE: White blood cell count decreased [1]
61.1%: TEAE: decreased appetite, frequency (all 18 patients, all grades) | TEAE: platelet count decreased, frequency (all 18 patients, all grades)
generally safe and well tolerated: Tolerability (once-daily 21/28-day schedule, listed as Milademetan)
3 (16.7) n (%): TEAE: Anemia (Total (n = 18), Grade ≥ 3)
90 mg/day: Maximum tolerated dose (MTD) (days 1 to 21 of a 28-day cycle)
3 (75.0) n (%): TEAE: Nausea [1] | TEAE: Platelet count decreased [1] | TEAE: Platelet count decreased [2]
2 n: Grade ≥ 3 TEAE: ALT increased (all 18 patients) | Grade ≥ 3 TEAE: hyponatremia (all 18 patients) | Dose interruption because of decreased appetite (all cohorts)
11 (61.1) n (%): TEAE: Decreased appetite (Total (n = 18), All grades) | TEAE: Platelet count decreased (Total (n = 18), All grades)
1 (25.0) n (%): TEAE: Pyrexia [1] | TEAE: Sepsis [1] | TEAE: Alanine aminotransferase increased [2] | TEAE: Aspartate aminotransferase increased [2] | TEAE: Disease progression [2] | TEAE: Hyponatremia [2] | TEAE: Lymphocyte count decreased [2] | TEAE: Neutrophil count decreased [2] | TEAE: Sepsis [2] | TEAE: White blood cell count decreased [2]
3 n: Grade ≥ 3 TEAE: anemia (all 18 patients)
6 n: Dose interruption because of nausea (all cohorts)
9 (50.0) n (%): TEAE: Anemia (Total (n = 18), All grades) | TEAE: Fatigue (Total (n = 18), All grades) | TEAE: White blood cell count decreased (Total (n = 18), All grades)
90 mg: Maximum tolerated dose (MTD) (once-daily 21/28-day schedule) | Recommended dose for phase II (once-daily 21/28-day schedule)
2 (11.1) n (%): TEAE: Alanine aminotransferase increased (Total (n = 18), Grade ≥ 3) | TEAE: Hyponatremia (Total (n = 18), Grade ≥ 3)
8 (44.4) n (%): TEAE: Hypoalbuminemia (Total (n = 18), All grades)
5 (27.8) n (%): TEAE: Constipation (Total (n = 18), All grades) | TEAE: Diarrhea (Total (n = 18), All grades) | TEAE: Hyponatremia (Total (n = 18), All grades) | TEAE: Neutrophil count decreased (Total (n = 18), All grades) | TEAE: Vomiting (Total (n = 18), All grades)
well tolerated: Tolerability (once-daily 21/28-day schedule)
Three patients withdrew: Withdrawal from the study because of TEAEs (one in 90-mg cohort, two in 120-mg cohort)
Six patients: Patients who developed serious TEAEs (four at 90 mg, one at 60 mg, one at 120 mg, eight serious TEAEs)
18 patients: Patients with at least one drug-related TEAE (of 18 patients)
1 (5.6) n (%): TEAE: Disease progression (Total (n = 18), All grades) | TEAE: Hypophosphataemic rickets (Total (n = 18), All grades) | TEAE: Jaundice cholestatic (Total (n = 18), All grades) | TEAE: Lymphangiosis carcinomatosa (Total (n = 18), All grades) | TEAE: Sepsis (Total (n = 18), All grades) | TEAE: Urinary tract infection (Total (n = 18), All grades) | TEAE: Aspartate aminotransferase increased (Total (n = 18), Grade ≥ 3) | TEAE: Disease progression (Total (n = 18), Grade ≥ 3) | TEAE: Hypophosphataemic rickets (Total (n = 18), Grade ≥ 3) | TEAE: Jaundice cholestatic (Total (n = 18), Grade ≥ 3) | TEAE: Lymphangiosis carcinomatosa (Total (n = 18), Grade ≥ 3) | TEAE: Lymphocyte count decreased (Total (n = 18), Grade ≥ 3) | TEAE: Neutrophil count decreased (Total (n = 18), Grade ≥ 3) | TEAE: Sepsis (Total (n = 18), Grade ≥ 3) | TEAE: Urinary tract infection (Total (n = 18), Grade ≥ 3) | TEAE: White blood cell count decreased (Total (n = 18), Grade ≥ 3)
0 (0.0) n (%): TEAE: Hypophosphataemic rickets [1] | TEAE: Jaundice cholestatic [1] | TEAE: Lymphangiosis carcinomatosa [1] | TEAE: Urinary tract infection [1] | TEAE: Anemia [2] | TEAE: Constipation [2] | TEAE: Decreased appetite [2] | TEAE: Diarrhea [2] | TEAE: Fatigue [2] | TEAE: Hypoalbuminemia [2] | TEAE: Hypophosphataemic rickets [2] | TEAE: Jaundice cholestatic [2] | TEAE: Lymphangiosis carcinomatosa [2] | TEAE: Nausea [2] | TEAE: Pyrexia [2] | TEAE: Urinary tract infection [2] | TEAE: Vomiting [2] | TEAE: Constipation (Total (n = 18), Grade ≥ 3) | TEAE: Decreased appetite (Total (n = 18), Grade ≥ 3) | TEAE: Diarrhea (Total (n = 18), Grade ≥ 3) | TEAE: Fatigue (Total (n = 18), Grade ≥ 3) | TEAE: Hypoalbuminemia (Total (n = 18), Grade ≥ 3) | TEAE: Nausea (Total (n = 18), Grade ≥ 3) | TEAE: Pyrexia (Total (n = 18), Grade ≥ 3) | TEAE: Vomiting (Total (n = 18), Grade ≥ 3)
ten patients: Dose interruptions (all cohorts)
33.3%: Serious TEAEs, percentage of patients (six out of 18 patients)
72.2%: TEAE: nausea, frequency (all 18 patients, all grades)
38.9%: Drug-related TEAE: anemia, frequency (all 18 patients)
4 (22.2) n (%): TEAE: Alanine aminotransferase increased (Total (n = 18), All grades) | TEAE: Aspartate aminotransferase increased (Total (n = 18), All grades) | TEAE: Lymphocyte count decreased (Total (n = 18), All grades) | TEAE: Pyrexia (Total (n = 18), All grades) | TEAE: Platelet count decreased (Total (n = 18), Grade ≥ 3)
no clinically relevant changes: Changes in laboratory parameters (other than platelet count decreased), vital signs, electrocardiogram (hematology, blood chemistry, coagulation, urinalysis, vital signs, ECG)
50.0%: TEAE: anemia, frequency (all 18 patients, all grades) | TEAE: fatigue, frequency (all 18 patients, all grades) | TEAE: white blood cell count decreased, frequency (all 18 patients, all grades)

— PMC8177775 (Cancer Science, 2021)
